High-throughput results: PubChem BioAssay, The Scripps Research Institute Molecular Screening Center
CHO parental Ca – signal in parental CHO cells, OX1R antagonist counter-screen. AID 463079. 330,000 compounds, 0.63% hits. inhibition, % at 5.6 µM. parental CHO-K1, ATP-induced calcium, Fluo-8 fluorescence;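 active = inhibition above that plate's mean sample inhibition plus 3 SD, cut at about 26% in these data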;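 note: 0% = ATP-challenged DMSO wells and 100% = DMSO wells without ATP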
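material = parental CHO cells | also added = ATP as calcium-mobilizing challenge | dosing = single point at 5.6 µM | detection = intracellular calcium via Fluo-8 no-wash fluorescent dye | read-out = % inhibition | benchmarks = low control ATP plus DMSO, high control DMSO only | repeats = one well per compound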
TAAR1 agonist – human TAAR1 agonism | activation, % at 3 µM | 360,000 compounds, 0.99% hits | Q96RJ0 | AID 624467 | CHO RD-HGA16 TAAR1, Fluo-8 calcium fluorescence; vehicle wells 0%, saturating PEA agonist 100%;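 active = activation above the mean activation of all test compounds in the run plus 3 SD, cut at about 38% in these data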
Target sequence (Q96RJ0 whole entry, looked up): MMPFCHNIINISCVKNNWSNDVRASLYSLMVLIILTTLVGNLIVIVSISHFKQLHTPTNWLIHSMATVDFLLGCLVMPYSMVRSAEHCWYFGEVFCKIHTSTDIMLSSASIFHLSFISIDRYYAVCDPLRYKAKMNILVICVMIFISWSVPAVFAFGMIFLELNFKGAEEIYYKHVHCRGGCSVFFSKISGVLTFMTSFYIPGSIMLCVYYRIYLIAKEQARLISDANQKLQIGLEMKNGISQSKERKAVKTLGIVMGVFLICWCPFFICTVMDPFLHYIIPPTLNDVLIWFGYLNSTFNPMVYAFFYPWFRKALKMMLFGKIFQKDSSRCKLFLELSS
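Benchmarks: low control DMSO, high control PEA (EC100); System: CHO RD-HGA16 cells carrying human TAAR1 plus Gα16; Detection: Fluo-8 fluorescence, 5 s baseline then 140 s kinetic read; Schedule: 17-24 h plating, Fluo-8 75 min 37 °C, 30 min RT; Read-out basis: % activation from peak over basal fluorescence ratio, DMSO-to-PEA scaled.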
OX1R antag-1 – human HCRTR1 antagonism. O43613. CHO/OX1R cells, Fluo-8 calcium fluorescence, orexin A. inhibition, % at 5 µM. 330,000 compounds, 0.43% hits. AID 434989;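 active = inhibition above its plate's threshold, mean inhibition of all tested compounds on the plate plus 3 SD, cut at about 37% in these data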;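 note: 0% = orexin A challenge wells and 100% = SB-334867-A antagonist wells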
TAAR1 antag – antagonists of human TAAR1; Q96RJ0; 360,000 compounds, 1.5% hits; inhibition, % at 3 µM; CHO RD-HGA16 TAAR1, Fluo-8 calcium fluorescence, antagonist;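 active = inhibition above a per-plate cutoff, the mean inhibition of test compounds on that plate plus 3 SD, cut at about 49% in these data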;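 note: 0% = DMSO plus EC80 beta-PEA response and 100% = DMSO alone without agonist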
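Test system: CHO RD-HGA16 cells bearing hTAAR1 | Reagent: β-PEA, EC80 | Compound dosing: 3 µM, single point | Schedule: Dye loading 75 min at 37 °C, then 30 min room temperature | Signal: Calcium fluorescence with Fluo-8 | Evaluation: Percent inhibition of PEA-evoked calcium signal, max/basal emission ratio | Control set: DMSO-only wells and EC80 β-PEA-stimulated wells | Repeats: Singlicate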
GPR7 antag – human neuropeptides B/W receptor 1 antagonism. AID 1861. 290,000 compounds, 1.1% hits. inhibition, % at 4.4 µM. GPR7-expressing cells, fluorescence antagonist assay; in the data active = inhibition above about 16%, passing the limit was not always enough;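 note: cells stimulated with the agonist NPW; 0% = agonist with vehicle and 100% = vehicle without agonist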
OX1R antag-2 – blocks the human orexin 1 receptor; inhibition, % at 6.6 µM; OX1R-expressing cells, FRET antagonist read-out; 330,000 compounds, 1.8% hits; AID 485270; in the data active = inhibition mostly above about 38%, no sharp cut-off; inactive = mostly below about 40%;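 note: 0% = agonist challenge alone and 100% = reference antagonist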
TAAR1 ag confirm – human TAAR1 agonism, confirmed; activation, % at 3 µM; CHO RD-HGA16 TAAR1, Fluo-8 calcium fluorescence; scaled: DMSO 0%, maximal phenethylamine 100%; 2,400 compounds, 82% hits; shares compounds with TAAR1 agonist; AID 651783;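 active = activation above a cutoff set at the run's mean compound activation plus 3 SD, cut at about 39% in these data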
Ga16 ag counter – nonselective agonist in parental cells, TAAR1 agonist counter-screen. shares compounds with TAAR1 agonist. CHO-Ga16 parental, Fluo-8 calcium fluorescence; normalized to maximal ATP response, DMSO zero. activation, % at 3 µM. 2,400 compounds, 50% hits. AID 651787;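 active = activation above the run cutoff, the mean activation over all tested wells plus 3 SD, cut at about 12% in these data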;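 note: 0% = DMSO wells and 100% = maximal ATP response on the peak over basal ratio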
TAAR1 desensitize – counter-screen for human TAAR1 agonists: agonists that desensitize TAAR1. inhibition, % at 3 µM. CHO RD-HGA16 hTAAR1, Fluo-8 calcium, beta-PEA response inhibition. AID 651951. shares compounds with TAAR1 agonist. 2,400 compounds, 46% hits;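 active = inhibition above the run cutoff, the mean inhibition of all test compounds plus 3 SD, cut at about 49% in these data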;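 note: beta-PEA stimulus applied at its EC80; loss of beta-PEA calcium signal after compound pretreatment read as receptor desensitization; 0% = DMSO with beta-PEA at EC80 and 100% = DMSO alone without agonist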
Ga16 antag count – nonselective Ga16 antagonist in TAAR1 agonist counter-screen; shares compounds with TAAR1 agonist; CHO-Ga16 ATP-induced calcium, Fluo-8 fluorescence; inhibition, % at 3 µM; 2,400 compounds, 39% hits; AID 651952;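 active = inhibition above the plate's mean compound inhibition plus 3 SD, computed per plate, cut at about 22% in these data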;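 note: 0% = EC80 ATP with DMSO and 100% = DMSO wells without ATP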
Starred values were filed as active, the others as inactive. A selection: hits, their analogues and other compounds. The true share with any hit is near 4.5%.

Results for Cc1cc(NC(=O)CSc2nc(-c3ccco3)cc(C(F)(F)F)n2)no1 ?
CHO parental Ca: -20; TAAR1 agonist: 44*; OX1R antag-1: -16; TAAR1 antag: 18; GPR7 antag: 1; OX1R antag-2: 30; TAAR1 ag confirm: -1; Ga16 ag counter: 5; TAAR1 desensitize: 3; Ga16 antag count: 11

Results for COc1ccc(-n2nc3c(N4CCC(C(=O)NCC(C)c5ccccc5)CC4)nnc(C)c3c2C)cc1 (stereo not drawn) ?
CHO parental Ca: -19; TAAR1 agonist: 59*; OX1R antag-1: -40; TAAR1 antag: 3; GPR7 antag: 8; OX1R antag-2: 13; TAAR1 ag confirm: 56*; Ga16 ag counter: 1; TAAR1 desensitize: 26; Ga16 antag count: -1

How did CCOc1ccc(Oc2c(/C=N/NC(N)=O)c(C)nn2-c2ccccc2)cc1 do in these assays?
CHO parental Ca: -13; TAAR1 agonist: 3; OX1R antag-1: -3; TAAR1 antag: -9; GPR7 antag: -9; OX1R antag-2: 9

What do the screens show for `CSc1ccc(C(=O)NC2CCSc3ccccc32)cc1` (stereo not drawn)?
CHO parental Ca: -17; TAAR1 agonist: 65*; OX1R antag-1: -2; TAAR1 antag: 89*; GPR7 antag: 23; OX1R antag-2: 8; TAAR1 ag confirm: 53*; Ga16 ag counter: 48*; TAAR1 desensitize: 66*; Ga16 antag count: 62*

What do the screens show for `Cc1ccc(-c2noc(CCC(=O)Nc3ccc4c(c3)OCO4)n2)cc1`?
CHO parental Ca: 25; TAAR1 agonist: 83*; OX1R antag-1: 26; TAAR1 antag: 80*; GPR7 antag: -10; OX1R antag-2: 45; TAAR1 ag confirm: 3; Ga16 ag counter: 6; TAAR1 desensitize: 14; Ga16 antag count: 24*

How did O=C(CS(=O)(=O)c1ccccc1)N1CCc2ccccc21 do in these assays?
CHO parental Ca: -4; TAAR1 agonist: -1; OX1R antag-1: -18; TAAR1 antag: -7; GPR7 antag: -6; OX1R antag-2: 10

Results for COc1cccc(C(O)c2nc(-c3ccc(F)c(Cl)c3)cs2)c1 (stereo not drawn) ?
TAAR1 agonist: 0; TAAR1 antag: 1

What do the screens show for `CC(C)C(=O)Nc1ccc(NC(=O)c2cc3ccccc3o2)cc1`?
CHO parental Ca: -6; TAAR1 agonist: 54*; OX1R antag-1: -24; TAAR1 antag: 14; GPR7 antag: -7; OX1R antag-2: 12; TAAR1 ag confirm: 45*; Ga16 ag counter: 21*; TAAR1 desensitize: 49*; Ga16 antag count: 28*

What do the screens show for `O=C(NCCc1cccc(F)c1)[C@@H]1CSC2c3ccccc3C(=O)N21` (stereo partly drawn)?
CHO parental Ca: -35; TAAR1 agonist: 54*; OX1R antag-1: -12; TAAR1 antag: 14; GPR7 antag: 9; OX1R antag-2: 20; TAAR1 ag confirm: 77*; Ga16 ag counter: 3; TAAR1 desensitize: 43; Ga16 antag count: 15

How did CN1CCN(/N=C/c2ccc(N(c3ccccc3)c3ccccc3)cc2)CC1 do in these assays?
CHO parental Ca: -4; TAAR1 agonist: 73*; OX1R antag-1: -12; TAAR1 antag: 50*; GPR7 antag: -17; OX1R antag-2: 9; TAAR1 ag confirm: 72*; Ga16 ag counter: 28*; TAAR1 desensitize: 56*; Ga16 antag count: 35*

Results for COc1cccc(CN(C)[C@H]2C[C@H]3c4[nH]c5ccccc5c4CCN3C[C@H]2[C@H](C)O)c1OC ?
TAAR1 agonist: 1; TAAR1 antag: -13

Results for COc1ccc(OC)c(/C=C2/Sc3ccccc3C2=O)c1 ?
CHO parental Ca: 37*; TAAR1 agonist: 74*; OX1R antag-1: 57*; TAAR1 antag: 61*; GPR7 antag: -3; OX1R antag-2: 15; TAAR1 ag confirm: 23; Ga16 ag counter: 29*; TAAR1 desensitize: 45; Ga16 antag count: 50*
